Results taken from PMC2711989 (Cancer research, 2009).
Read-outs that look alike come from different tables or passages of the source.

What was measured:
BxPC-3 xenograft = experiment: Biodistribution in the BxPC-3 xenograft model; type: in vivo, mice
In short: (§1)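 Male athymic nude mice (nu/nu) received 1.5 × 10^6 BxPC-3 cells s.c. in the left shoulder region, in 1:1 serum-free DMEM/MatriGel. Studies began at a tumor diameter of ∼0.5 cm. Radiotracers (∼15 to 30 μCi) were given in saline/PBS, n = 3 per time point. Tumor and tissue radioactivity was expressed as decay-corrected %ID/g, mean ± SD. Significance was tested by two-tailed Student's t-test.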

[1] = Biodistribution in the BxPC-3 xenograft model; type: in vivo, mice; conditions: male, athymic nude (nu/nu), mouse, BxPC-3 tumor, iv, total radioactivity
In short: as §1

[2] = system: DX3puroβ6 (αvβ6-positive) and DX3puro (αvβ6-negative) xenografts; experiment: Biodistribution in the DX3puro/DX3puroβ6 xenograft model; type: in vivo, mice
In short: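 Each male athymic nude mouse (nu/nu) carried both xenografts: 3 × 10^6 DX3puroβ6 (αvβ6-transduced) and 3 × 10^6 DX3puro (control) melanoma cells in serum-free DMEM, injected s.c. on opposite shoulder flanks. Studies began at a tumor diameter of ∼0.5 cm. Radiotracers (∼15 to 30 μCi) were given in saline/PBS, n = 3 per time point. Uptake was expressed as decay-corrected %ID/g, mean ± SD.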

BxPC-3 tumor = experiment: MicroPET imaging of the BxPC-3 xenograft model; type: in vivo, mice; conditions: for SUVmax in BxPC-3 tumor: mean ± SD, n = 3 animals
[3] = system: DX3puroβ6 (αvβ6-positive) and DX3puro (αvβ6-negative) xenografts; conditions: previously seen, cited from earlier work
BxPC-3 cell line = experiment: Radiotracer cell binding and internalization, BxPC-3 cells; type: cell-based, human; conditions: BxPC-3, 1 hour, acidic wash buffer pH 2.5, 4°C
In short: (§2)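 3.75 × 10^6 cells were incubated with 0.2 μCi radiotracer in serum-free medium, pH 7.2, over a time course or for 1 h, n = 4 per cell line per time point. Bound fraction was γ-counted as cell pellet vs supernatant. Acid wash (0.2 mol/L sodium acetate, 0.5 mol/L NaCl, pH 2.5, 4°C) then released surface activity; internalized fraction was pellet vs released activity.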

DX3puroβ6 cell line = experiment: Radiotracer cell binding and internalization, DX3puroβ6 cells; type: cell-based, human; conditions: DX3puroβ6, 1 hour, acidic wash buffer pH 2.5, 4°C
In short: as §2

Row | Compound | BxPC-3/blood ratio (BxPC-3 xenograft; 1 h) | BxPC-3/muscle ratio (BxPC-3 xenograft; 1 h) | BxPC-3/pancreas ratio (BxPC-3 xenograft; 1 h) | BxPC-3/blood ratio (BxPC-3 xenograft; 4 h) | BxPC-3/muscle ratio (BxPC-3 xenograft; 4 h) | BxPC-3/pancreas ratio (BxPC-3 xenograft; 4 h) | tissue uptake at 1 h [1] [%ID/g] | tissue uptake at 4 h [1] [%ID/g] | maximal αvβ6-positive/-negative xenograft uptake ratio [2] | SUVmax in BxPC-3 tumor (BxPC-3 tumor; 15min) | SUVmax in BxPC-3 tumor (BxPC-3 tumor; 1 h p.i.) | SUVmax in BxPC-3 tumor (BxPC-3 tumor; 4 h) | uptake in αvβ6-positive DX3puroβ6 tumor ([3]; 1 h p.i.) [% ID/g] | uptake in αvβ6-positive DX3puroβ6 tumor ([3]; 4 h p.i.) [% ID/g] | fraction of bound radioactivity internalized (BxPC-3 cell line) | fraction of bound radioactivity internalized (DX3puroβ6 cell line) | detection of BxPC-3 tumors by PET (BxPC-3 tumor; BxPC-3 xenograft bearing mice)
1 | CC(C)C[C@H](NC(=O)[C@H](CC(=O)O)NC(=O)CNC(=O)[C@H](CCCNC(=N)N)NC(=O)[C@H](CC(C)C)NC(=O)[C@H](CC(N)=O)NC(=O)[C@@H]1CCCN1C(=O)[C@@H](NC(=O)[C@H](C)NC(=O)[C@H](CC(N)=O)NC(=O)CCOCCOCCOCCOCCOCCOCCOCCOCCOCCOCCOCCOCCOCCOCCOCCOCCOCCOCCOCCOCCOCCOCCOCCOCCOCCOCCOCCOCCNC(=O)CCOCCOCCOCCOCCOCCOCCOCCOCCOCCOCCOCCOCCOCCOCCOCCOCCOCCOCCOCCOCCOCCOCCOCCOCCOCCOCCOCCOCCNC(=O)c1ccc(F)cc1)C(C)C)C(=O)N[C@@H](CCC(N)=O)C(=O)N[C@H](C(=O)N[C@@H](CC(C)C)C(=O)N[C@@H](C)C(=O)N[C@@H](CCC(N)=O)C(=O)N[C@@H](CCCCN)C(=O)N[C@H](C(=O)N[C@@H](C)C(=O)N[C@@H](CCCNC(=N)N)C(=O)N[C@H](C(N)=O)[C@@H](C)O)C(C)C)C(C)C [[^18F]FBA-(PEG28)2-A20FMDV2] | 9.0 :1 | 4.1 :1 | 5.6 :1 | 150 :1 | 4.4 :1 | 4.4 :1 | 1.57 ± 0.25 | 2.08 ± 0.37 | 9.2 :1 | 0.99 ± 0.18 | 0.79 ± 0.24 | 0.59 ± 0.20 | – | – | – | – | –
2 | CC(C)C[C@H](NC(=O)[C@H](CC(=O)O)NC(=O)CNC(=O)[C@H](CCCNC(=N)N)NC(=O)[C@H](CC(C)C)NC(=O)[C@H](CC(N)=O)NC(=O)[C@@H]1CCCN1C(=O)[C@@H](NC(=O)[C@H](C)NC(=O)[C@H](CC(N)=O)NC(=O)c1ccc(F)cc1)C(C)C)C(=O)N[C@@H](CCC(N)=O)C(=O)N[C@H](C(=O)N[C@@H](CC(C)C)C(=O)N[C@@H](C)C(=O)N[C@@H](CCC(N)=O)C(=O)N[C@@H](CCCCN)C(=O)N[C@H](C(=O)N[C@@H](C)C(=O)N[C@@H](CCCNC(=N)N)C(=O)N[C@H](C(N)=O)[C@@H](C)O)C(C)C)C(C)C [[^18F]FBA-A20FMDV2, 4-[^18F]fluorobenzoyl A20FMDV2] | 3.3 :1 | 1.3 :1 | – | 7.0 :1 | 2.5 :1 | 9.5 :1 | 0.69 ± 0.19 | 0.12 ± 0.03 | – | 0.50 ± 0.22 | 0.22 ± 0.11 | < 0.05 | 0.66 ± 0.09 | 0.06 ± 0.00 | less than half | less than half | –
3 | O=C[C@H]([18F])[C@@H](O)[C@H](O)[C@H](O)CO [[^18F]FDG, 2-[^18F]fluoro-2-deoxy-D-glucose, reference compound] | – | – | – | – | – | – | – | – | – | – | 0.62 ± 0.13 | – | – | – | – | – | failed in all animals to detect the BxPC-3 tumors
